# PfHsp90 set2 = growth inhibition of PfHsp90-expressing yeast, primary screen, antimalarial PfHsp90 inhibitor project, S. cerevisiae, BacTiter-Glo luminescence, single point, set 2. BacTiter-Glo ATP, 48 h; yeast lacking PDR1 and PDR3 efflux regulators. inhibition, % at 9.4 µM. 0.32% of 310,000 active. AID 504621, 2011;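 active means every replicate shows inhibition above about 80%, whatever the replicate mean, limit read from the data; inconclusive means mean inhibition reaches the set limit but some replicate falls short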;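 further: 0% = DMSO neutral controls and 100% = 20 µM radicicol positive controls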
# HIF act = HIF pathway transcriptional activators, primary screen, cell-based, U2OS HRE-luciferase, luminescence; U2OS HRE-luciferase reporter; normalized: DMSO 0%, desferrioxamine 100%; activation, % at 7.5 µM (by protocol); 0.32% of 300,000 active; AID 1910, 2009;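 active means mean activation of at least 10% of the iron chelator positive control signal, with at least half of replicates also reaching 10%; inconclusive means mean and replicate majority disagree about reaching 10%; inactive means mean and most replicates under 10%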
# Beta apoptosis = inhibitors of cytokine-induced beta cell apoptosis, primary screen, luminescence; INS-1E cytokine-induced death, ATP luminescence, 48 h; percent of positive-control rescue, neutral wells zero; protection from apoptosis, % (test concentration not listed); 0.8% of 300,000 active; AID 435005, 2010;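 active means Every replicate reaches about 75%, or at least half do and their mean reaches it too, limit read from the data; inconclusive means At least half of replicates reach the limit but their mean does not; inactive means Under half of replicates reach the limit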;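 further: 0% = cytokine-treated negative control wells and 100% = positive control rescue; higher means more ATP so stronger rescue from cytokine killing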
# CSC inhib = cancer stem cell viability inhibitors, primary screen, luminescence | cancer stem cell-like cells viability | inhibition, % at 7.5 µM | 1.1% of 300,000 active | AID 2717, 2010; in the data active means inhibition above about 75%; inconclusive means no clear call, values can overlap the other calls; tested in HMLE shEcad cells
# SKKanGAS inh = S. pyogenes SKKanGAS growth inhibitors in kanamycin, primary screen, streptokinase expression inhibitor project, SKKanGAS strain, BacTiter-Glo luminescence; inhibition, % at 7.5 µM; 1.3% of 300,000 active; AID 1662, 2009; 6 h;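 active means mean replicate score, as percent of positive control median, at least 50; inconclusive means mean below 50 but one replicate at or above 50; inactive means mean and every replicate below 50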;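 further: strain carries kanamycin resistance gene driven by streptokinase promoter and grows in 40 µg/ml kanamycin; loss of luminescence reflects streptokinase promoter inhibition or plain growth inhibition; 0% = median of DMSO wells and 100% = positive control at its reference dose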
# T cruzi repl = inhibitors of intracellular T. cruzi growth, primary screen, luminescence, NIH3T3 host cells; T. cruzi beta-gal in NIH3T3, 90 h; inhibition, % (no concentration beside the values); 1.4% of 300,000 active;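 active means mean inhibition across valid replicates above about 55%, limit read from the data; inconclusive means mean below that limit but half or more replicates reach it; inactive means mean below it, under half of replicates reach it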;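 further: signal also drops with host cell toxicity which is not excluded here; 0% = plate median of DMSO wells and 100% = zero luminescence signal; higher percent means less beta-gal luminescence so fewer parasites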
#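 System: mouse NIH/3T3 fibroblasts infected with β-gal-expressing T. cruzi Tulahuen C4 / Input: NIH/3T3 cells, 5,000 per well / Buffer or medium: Low-serum DMEM with 2% FBS / Probe or stimulus: 5000 reporter trypomastigotes per well / Schedule: ≥90 h infection period, 3 h prior cell attachment / Measured by: GalScreen luminescence, 60 min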
# * marks the source's active call; other numbers are inactive results; ? = inconclusive; . = no result shown. Sampled rows, rich in hits. Any-hit rate of the full collection: about 3.6%.
SMILES,PfHsp90 set2,HIF act,Beta apoptosis,CSC inhib,SKKanGAS inh,T cruzi repl
COc1cc(CN2CCN(c3cccc(Cl)c3)CC2)cc(OC)c1OC,0,1,2,93*,6,-17
COc1ccc(OCC(=O)NNC(=S)NC(=O)C2CCCCC2)cc1,.,0,.,2,64*,-6
O=[N+]([O-])c1cc(F)c2cccnc2c1O,-53,-30,0,15,40,-45
CCCn1ncc(CN2CCC(C(=O)Nc3cccc(-c4cccc(F)c4)c3)CC2)c1C,16,0,.,0,-15,57*
CN(C)c1ccc(O)c2c1CC1CC3[C@@H](N(C)C)C(=O)C(C(N)=O)=C(O)[C@]3(O)C(=O)C1=C2O (some centres undefined),-12,0,-11,-11,106*,-15
COc1ccccc1N1CCN(C(=O)c2oc3cc(C)c(C)cc3c2C)CC1,-2,0,.,.,15,33
CC(Cl)C(=O)N1c2ccccc2CCc2ccccc21 (centres undefined),8,2,.,-12,3,-6
CCn1nc(C)c(CN2CCCC(C(=O)c3cccc(OC(C)C)c3)C2)c1C (centres undefined),-2,0,25,3,4,65*
O=[N+]([O-])c1ccc2nnn(O)c2c1,5,0,-2,-3,4,-1
O=C(/C=C/c1cccc(Cl)c1)c1ccc([N+](=O)[O-])o1,108*,-2,135*,?,63*,52
CCN(CC)c1ccc(/C=N/NC(=O)c2ccco2)c(O)c1,6,78*,93*,113*,.,61*
CCCc1[nH]c2ccc(C#N)cc2c1CCC,8,1,-4,82*,39,39
CCOc1ccc(OCC(=O)c2c(O)c3ccccc3oc2=O)cc1,3,-1,-3,9,0,-4
C[N+]1(C)CCC(=C(c2ccccc2)c2ccccc2)CC1,4,.,-4,-8,.,.
O=C(Nc1cccc(C(F)(F)F)c1)Oc1ccc(Cl)c2cccnc12,124*,-10,115*,43,99*,69*
Cc1nn(C)c(Cl)c1CN1CCCC(C(=O)Nc2ccc(-c3cscn3)cc2)C1 (centres undefined),-10,0,-8,-4,50*,15
C=CC[C@@H](CC(=O)N(CCO)Cc1ccccc1)C(=O)NC[C@H](OC(=O)[C@@H](CC=C)Cc1ccc(F)cc1)c1ccccc1,6,.,4,30,.,.
S=c1[nH]nc(COc2ccc(Cl)cc2)n1C1CCCCC1,-43,0,9,8,-4,35
O=C(COC(=O)/C=C/c1ccccc1[N+](=O)[O-])NCc1ccco1,.,.,-11,-12,.,.
CCC1CN(C)C2Cc3c([nH]c4ccccc34)C(=O)CC1C2C(=O)OC (centres undefined),8,0,.,-4,2,2
CC(=O)Nc1ccc(SC[C@H](C)CN2CC[C@H](C(C)(C)C)CCC2=O)cc1,-6,.,6,102*,.,.
Cc1csc(NC(=O)c2ccc(COc3ccccc3)o2)n1,-17,2,0,79*,-3,1
CCN(C[C@H]1N[C@@](C)(C(=O)OC)[C@H]2C(=O)N(Cc3ccccc3)C(=O)[C@@H]12)S(=O)(=O)c1ccccc1,0,.,-12,-14,.,.
O=S(=O)(O)c1cc(O)c(N=Nc2ccc(O)cc2O)c2ccccc12,19,.,.,.,.,.
CC1(C)CC(N2CCN(c3ccccc3)CC2)=CC(=[N+]2CCCC2)C1,-8,0,97*,59,6,68*
SMILES,PfHsp90 set2,HIF act,Beta apoptosis,CSC inhib,SKKanGAS inh,T cruzi repl
CC(C)Oc1ccc(C(=O)Nc2nnc(C3=COCCO3)o2)cc1,-19,0,.,22,73*,7
NNC(=O)CSc1cccc2cccnc12,-4,0,0,-11,-3,-8
NS(=O)(=O)c1ccc(NC(=O)COC(=O)/C(=C/c2cccs2)c2cccs2)cc1,16,0,-5,-16,8,-7
COc1ccc(/C=N/Nc2nc3ccccc3[nH]2)cc1OC,-1,4,21,4,3,-18
COc1cc(Br)cc(/C=N/NC(=O)Cc2ccc(C(F)(F)F)cc2[N+](=O)[O-])c1O,-19,1,100*,40,98*,29
CCCCn1c(=S)[nH]c2ccc(N3CCOCC3)cc2c1=O,.,0,.,.,7,-7
CN(C)c1cccc(C(=O)OCCCC(=O)c2ccc(F)cc2)c1,-27,.,-5,-4,.,.
CC(=O)c1ccc2c3c(cc(C)c2c1)CCCC3,-17,.,.,.,.,.
CCCOc1ccc(C(=O)NNC(=S)NC(C)=O)cc1,17,0,34,10,93*,-9
CC1(C(=O)O)CCC(C(=O)NNC(=O)c2ccccc2Cl)C1(C)C (centres undefined),.,0,.,-3,1,-10
C=CCn1c(O)c(N=NC(=O)c2ccccc2NS(=O)(=O)c2cccs2)c2ccccc21,-2,0,-2,13,33,8
CC(C)c1ccc(C(=O)NCCCN2CCOCC2)cc1,12,2,-1,7,-1,5
C#CCOc1ccc(CNC[C@H]2O[C@@H](n3cnc4c(N)ncnc43)[C@H](O)[C@@H]2O)cc1,4,.,-3,.,.,.
CN(CCc1ccccn1)Cc1ccc(Cl)cc1Cl,.,2,-2,-22,-1,44
C[C@H]1COc2c(C3(N)CC3)c(F)cc3c(=O)c(C(=O)O)cn1c23,.,0,-1,-4,66*,-21
COc1cc(/C=C(\C#N)c2nc3ccccc3[nH]2)ccc1Oc1ccc([N+](=O)[O-])cn1,0,1,21,18,18,62*
COc1cc(OC)c(OC)cc1/C=C/C(=O)OCC(=O)Nc1c(C)n(C)n(-c2ccccc2)c1=O,-2,.,.,.,.,.
COCCCNC(=O)c1cc(C)nn1-c1ccccc1,-5,0,-1,-2,0,-12
Cc1ccc(OCCN2C(=O)C(=O)c3cc(C)ccc32)cc1,-9,0,15,?,6,33
CC(C)(C)c1ccc(CN2C3=NCCCN3c3ccccc32)cc1,33,0,41,31,-3,69*
CCOc1ccc(N/C(SCc2cccc([N+](=O)[O-])c2)=C(/C#N)C(N)=O)cc1,-57,0,-16,-1,9,24

# Source: PubChem BioAssay
